What was measured:
Type in all cases: functional
SF-268 = test: Anticancer activity against human SF268 cells assessed as cell growth promotion at 10^-5 M after 48 hrs by SRB assay relative to control
SF-295 = test: Anticancer activity against human SF295 cells assessed as cell growth promotion at 10^-5 M after 48 hrs by SRB assay relative to control
SF-539 = test: Anticancer activity against human SF539 cells assessed as cell growth promotion at 10^-5 M after 48 hrs by SRB assay relative to control
SNB-19 = test: Anticancer activity against human SNB19 cells assessed as cell growth promotion at 10^-5 M after 48 hrs by SRB assay relative to control
LOX IMVI = test: Anticancer activity against human LOXIMVI cells assessed as cell growth promotion at 10^-5 M after 48 hrs by SRB assay relative to control
Malme-3M = test: Anticancer activity against human MALME-3M cells assessed as cell growth promotion at 10^-5 M after 48 hrs by SRB assay relative to control
CCRF-CEM = test: Anticancer activity against human CCRF-CEM cells assessed as cell growth promotion at 10^-5 M after 48 hrs by SRB assay relative to control
M14 = test: Anticancer activity against human M14 cells assessed as cell growth promotion at 10^-5 M after 48 hrs by SRB assay relative to control
MDA-MB-435 = test: Anticancer activity against human MDA-MB-435 cells assessed as cell growth promotion at 10^-5 M after 48 hrs by SRB assay relative to control
SK-MEL-28 = test: Anticancer activity against human SK-MEL-28 cells assessed as cell growth promotion at 10^-5 M after 48 hrs by SRB assay relative to control
SK-MEL-5 = test: Anticancer activity against human SK-MEL-5 cells assessed as cell growth promotion at 10^-5 M after 48 hrs by SRB assay relative to control
IGROV-1 = test: Anticancer activity against human IGROV1 cells assessed as cell growth promotion at 10^-5 M after 48 hrs by SRB assay relative to control
OVCAR-3 = test: Anticancer activity against human OVCAR3 cells assessed as cell growth promotion at 10^-5 M after 48 hrs by SRB assay relative to control
OVCAR-5 = test: Anticancer activity against human OVCAR5 cells assessed as cell growth promotion at 10^-5 M after 48 hrs by SRB assay relative to control
SK-OV-3 = test: Anticancer activity against human SKOV3 cells assessed as cell growth promotion at 10^-5 M after 48 hrs by SRB assay relative to control
A498 = test: Anticancer activity against human A498 cells assessed as cell growth promotion at 10^-5 M after 48 hrs by SRB assay relative to control
ACHN = test: Anticancer activity against human ACHN cells assessed as cell growth promotion at 10^-5 M after 48 hrs by SRB assay relative to control
CAKI-1 = test: Anticancer activity against human Caki1 cells assessed as cell growth promotion at 10^-5 M after 48 hrs by SRB assay relative to control
RXF 393 = test: Anticancer activity against human RXF393 cells assessed as cell growth promotion at 10^-5 M after 48 hrs by SRB assay relative to control
SN12C = test: Anticancer activity against human SN12C cells assessed as cell growth promotion at 10^-5 M after 48 hrs by SRB assay relative to control
TK-10 = test: Anticancer activity against human TK10 cells assessed as cell growth promotion at 10^-5 M after 48 hrs by SRB assay relative to control
UO-31 = test: Anticancer activity against human UO31 cells assessed as cell growth promotion at 10^-5 M after 48 hrs by SRB assay relative to control
DU-145 = test: Anticancer activity against human DU145 cells assessed as cell growth promotion at 10^-5 M after 48 hrs by SRB assay relative to control
MCF7 = test: Anticancer activity against human MCF7 cells assessed as cell growth promotion at 10^-5 M after 48 hrs by SRB assay relative to control
HL-60(TB) = test: Anticancer activity against human HL-60(TB) cells assessed as cell growth promotion at 10^-5 M after 48 hrs by SRB assay relative to control
Summary of the method: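 NCI-60 single-dose screen: compound at 10^-5 M, 48 h at 37 °C, 5% CO2; cells grown in RPMI 1640 with 5% FBS and 2 mM L-glutamine, pre-incubated 24 h before dosing. Adherent cells fixed with cold TCA; endpoint is sulforhodamine B protein staining. Percent growth of treated cells is reported relative to untreated control.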

K562 = test: Anticancer activity against human K562 cells assessed as cell growth promotion at 10^-5 M after 48 hrs by SRB assay relative to control
MOLT-4 = test: Anticancer activity against human MOLT4 cells assessed as cell growth promotion at 10^-5 M after 48 hrs by SRB assay relative to control
MDA-MB-231 = test: Anticancer activity against human MDA-MB-231 cells assessed as cell growth promotion at 10^-5 M after 48 hrs by SRB assay relative to control
[1] = Anticancer activity against human Hs 578T cells assessed as cell growth promotion at 10^-5 M after 48 hrs by SRB assay relative to control
T47D = test: Anticancer activity against human T47D cells assessed as cell growth promotion at 10^-5 M after 48 hrs by SRB assay relative to control
MDA-MB-468 = test: Anticancer activity against human MDA-MB-468 cells assessed as cell growth promotion at 10^-5 M after 48 hrs by SRB assay relative to control
EKVX = test: Anticancer activity against human EKVX cells assessed as cell growth promotion at 10^-5 M after 48 hrs by SRB assay relative to control
NCI-H23 = test: Anticancer activity against human NCI-H23 cells assessed as cell growth promotion at 10^-5 M after 48 hrs by SRB assay relative to control
NCI-H460 = test: Anticancer activity against human NCI-H460 cells assessed as cell growth promotion at 10^-5 M after 48 hrs by SRB assay relative to control
HCC 2998 = test: Anticancer activity against human HCC2998 cells assessed as cell growth promotion at 10^-5 M after 48 hrs by SRB assay relative to control
HCT-116 = test: Anticancer activity against human HCT116 cells assessed as cell growth promotion at 10^-5 M after 48 hrs by SRB assay relative to control
HT-29 = test: Anticancer activity against human HT-29 cells assessed as cell growth promotion at 10^-5 M after 48 hrs by SRB assay relative to control
KM12 = test: Anticancer activity against human KM12 cells assessed as cell growth promotion at 10^-5 M after 48 hrs by SRB assay relative to control

Row | SMILES | Activity (SF-268) [%] | Activity (SF-295) [%] | Activity (SF-539) [%] | Activity (SNB-19) [%] | Activity (LOX IMVI) [%] | Activity (Malme-3M) [%] | Activity (CCRF-CEM) [%] | Activity (M14) [%] | Activity (MDA-MB-435) [%] | Activity (SK-MEL-28) [%] | Activity (SK-MEL-5) [%] | Activity (IGROV-1) [%] | Activity (OVCAR-3) [%] | Activity (OVCAR-5) [%] | Activity (SK-OV-3) [%] | Activity (A498) [%] | Activity (ACHN) [%] | Activity (CAKI-1) [%] | Activity (RXF 393) [%] | Activity (SN12C) [%] | also measured
1 | NS(=O)(=O)c1ccc(NC(=O)c2ccccc2NC(=O)c2ccco2)cc1 | 98.43 | 103.8 | 86.82 | 110.7 | 101.6 | 118.8 | 98.87 | 113.1 | 107.2 | 107.1 | 108.4 | 117 | 108 | 99.82 | 110 | -23 | 101 | 100 | 113 | 105 | Activity (TK-10): 102%; Activity (UO-31): 104%; Activity (DU-145): 113%; Activity (MCF7): 95.61%; Activity (HL-60(TB)): 93.06%; Activity (K562): 95.39%; Activity (MOLT-4): 87.33%; Activity (MDA-MB-231): 102%; Activity [1]: 118%; Activity (T47D): 103%; Activity (MDA-MB-468): 106%; Activity (EKVX): 97.23%; Activity (NCI-H23): 110.8%; Activity (NCI-H460): 115.5%; Activity (HCC 2998): 103.3%; Activity (HCT-116): 109.7%; Activity (HT-29): 99.28%; Activity (KM12): 108.4%
2 | O=C(Nc1ccccc1C(=O)Nc1ccc(/C=C/c2ccc(Cl)cc2)cc1)c1ccco1 | 107 | 122 | 97.41 | 107 | 94.63 | 115 | 103 | 107 | 101 | 111 | 105 | 117 | 109 | 108 | 116 | 69.42 | 100 | 89.89 | 117 | 103 | Activity (TK-10): 127%; Activity (UO-31): 83.88%; Activity (DU-145): 112%; Activity (MCF7): 98.82%; Activity (HL-60(TB)): 96.67%; Activity (K562): 95.66%; Activity (MOLT-4): 100%; Activity (MDA-MB-231): 102%; Activity [1]: 113%; Activity (T47D): 106%; Activity (MDA-MB-468): 108%; Activity (EKVX): 80.41%; Activity (NCI-H23): 95.98%; Activity (NCI-H460): 107%; Activity (HCC 2998): 96.83%; Activity (HCT-116): 108%; Activity (HT-29): 103%; Activity (KM12): 110%
3 | O=c1c2ccccc2nc(-c2ccco2)n1/N=C/c1ccccc1Cl | 72.86 | 52.12 | 24.89 | 62.14 | 34.24 | 78.64 | 83.12 | 87.98 | 90.21 | 38.98 | 48.82 | 71.23 | 27.98 | 37.89 | 25.85 | 36.82 | 23.89 | 62.86 | 82.73 | 36.81 | Activity (TK-10): 73.98%; Activity (UO-31): 62.12%; Activity (DU-145): 56.23%; Activity (MCF7): 63.86%; Activity (HL-60(TB)): 89.12%; Activity (K562): 101.3%; Activity (MOLT-4): 99.12%; Activity (MDA-MB-231): 52.12%; Activity [1]: 83.85%; Activity (T47D): 62.59%; Activity (MDA-MB-468): 78.92%; Activity (EKVX): 64.12%; Activity (NCI-H23): 64.87%; Activity (NCI-H460): 28.38%; Activity (HCC 2998): 34.89%; Activity (HCT-116): 24.88%; Activity (HT-29): 52.78%; Activity (KM12): 26.67%
4 | C(=C\c1nc2ccccc2nc1SCc1nc2ccccc2[nH]1)/c1ccccc1 | 88.12 | 58.32 | 97.75 | 82.87 | 56.83 | 63.63 | 89.58 | 76.83 | 88.93 | 94.52 | 17.4 | 87.44 | 65.02 | 95.41 | 73.61 | 71.11 | 76.83 | 77.88 | 97.82 | 74.42 | Activity (TK-10): 44.74%; Activity (UO-31): 58.6%; Activity (DU-145): 74.33%; Activity (MCF7): 40.3%; Activity (HL-60(TB)): 77.83%; Activity (K562): 61.44%; Activity (MOLT-4): 63.07%; Activity (MDA-MB-231): 77.23%; Activity [1]: 90.1%; Activity (T47D): 34.6%; Activity (MDA-MB-468): 39.93%; Activity (EKVX): 22.23%; Activity (NCI-H23): 52.23%; Activity (NCI-H460): 70.22%; Activity (HCC 2998): 86.35%; Activity (HCT-116): 35.79%; Activity (KM12): 79.7%
5 | COc1ccc(OC)c(/C=C/c2nc3ccccc3nc2SCc2nc3ccccc3[nH]2)c1 | 99.47 | 110 | 94.92 | 98.9 | 93.9 | 108 | 81.59 | 99.58 | 105 | 118 | 75.46 | 79.39 | 107 | 101 | 85.7 | 95.89 | 94.36 | 83.86 | 87 | 88.34 | Activity (TK-10): 56.15%; Activity (UO-31): 60.33%; Activity (DU-145): 98.54%; Activity (MCF7): 82.73%; Activity (HL-60(TB)): 91.21%; Activity (K562): 90.78%; Activity (MOLT-4): 69.92%; Activity (MDA-MB-231): 96.56%; Activity [1]: 87.08%; Activity (T47D): 63.43%; Activity (MDA-MB-468): 98.24%; Activity (EKVX): 81.9%; Activity (NCI-H23): 92.16%; Activity (NCI-H460): 94.48%; Activity (HCT-116): 73.92%; Activity (HT-29): 80.4%; Activity (KM12): 97.42%
